Here are results for 9 molecules from ChEMBL document CHEMBL1131591, “2-Fluoro-4-pyridinylmethyl analogues of linopirdine as orally active acetylcholine release-enhancing agents with good efficacy and duration of action” (J Med Chem, 1998).

pEC50: −log10 of the molar value.

Assay [1] has as its system Rattus norvegicus. The experiment in a line: Compound was tested in vivo for microdialysis ACh release after peroral administration of 10 mg/kg methocel. The class given is functional. The note with it: route oral. The method in brief: (§1)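 Freely moving rats under brain microdialysis. Dialysate injected onto HPLC every 20 min to measure ACh. Compound or vehicle given orally after the fourth 20-min collection, usually 14 collections in total. Vehicle was water or a suspension in […] methocel in water, bead-milled overnight. Peak reported as percent increase over baseline (control = 0). Duration is the number of consecutive minutes at significance.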

The species named for assay [2] is Rattus norvegicus. Kind of assay: Compound was tested in vitro for its ability to enhance the K+-stimulated release of [3H]acetylcholine from rat hippocampal slices preloaded with [3H]-Choline. In kind it is functional. The note with it: Hippocampus. The method in brief:
(§2)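 Superfused rat hippocampal slices preloaded with [3H]choline. Release evoked for 4 min at two points (S1, S2) by raising K+ in the medium to 25 mM. Compound added after S1 and kept in the medium through S2. Enhancement taken as the S2/S1 ratio, expressed as percent of control (control = 100%). EC50 taken as the concentration giving 50% of the compound's peak efficacy. At least three determinations per point.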

The species entered for assay [3] is Rattus norvegicus. The experiment in a line: Compound was tested in vitro for its ability to enhance the K+-stimulated release of [3H]acetylcholine from rat hippocampal slices preloaded with [3H]choline at 10 uM. In kind it is functional, Hippocampus. The method in brief:
as §2

Assay [4] relates to Rattus norvegicus. Kind of assay: Compound was tested in vivo for microdialysis ACh release after peroral administration of 20 mg/kg methocel at the duration of 140 minutes. The note with it: route oral. In kind it is functional. Summed up: as §1
In assay [5] the test system is Rattus norvegicus. Kind of assay: Compound was tested in vivo for microdialysis ACh release after peroral administration of 5 mg/kg suspended in water at the duration of 20 minutes. The class given is functional. The following applies: route oral. Summed up: as §1
Assay [6] relates to Rattus norvegicus. Kind of assay: Compound was tested in vivo for microdialysis ACh release after peroral administration of 10 mg/kg suspended in methocel at the duration of 80 minutes. The class given is functional. The following applies: route oral. Summed up:
as §1

Assay [7] concerns Rattus norvegicus. Kind of assay: Compound was tested in vivo for microdialysis ACh release after peroral administration of 5 mg/kg suspended in water. In kind it is functional. The following applies: route oral. The method in brief: as §1
In assay [8] the test system is Rattus norvegicus. Kind of assay: Compound was tested in vivo for microdialysis ACh release after peroral administration of 10 mg/kg water at the duration of >40 minutes. The class given is functional. The following applies: route oral. Summed up:
as §1

Assay [9] has as its system Rattus norvegicus. Kind of assay: Compound was tested in vivo for microdialysis ACh release after peroral administration of 10 mg/kg water at the duration of 100 minutes. The class given is functional. The note with it: route oral. The method in brief:
as §1

Assay [10] relates to Rattus norvegicus. The experiment in a line: Compound was tested in vivo for microdialysis ACh release after peroral administration of 0.5 mg/kg suspended in methocel. The following applies: route oral. In kind it is functional. Summed up: as §1
In assay [11] the test system is Rattus norvegicus. The experiment in a line: Compound was tested in vivo for microdialysis ACh release after peroral administration of 1 mg/kg methocel at the duration of >120 minutes. In kind it is functional. The note with it: route oral. The method in brief:
as §1

The species entered for assay [12] is Rattus norvegicus. Kind of assay: Compound was tested in vitro for its ability to enhance the K+-stimulated release of [3H]acetylcholine from rat hippocampal slices preloaded with [3H]choline at 3 uM. In kind it is functional, Hippocampus. The method in brief: as §2
The species entered for assay [13] is Rattus norvegicus. Kind of assay: Compound was tested in vitro for its ability to enhance the K+-stimulated release of [3H]acetylcholine from rat hippocampal slices preloaded with [3H]-Choline at 1 uM. The class given is functional, Hippocampus. The method in brief: as §2
Assay [14] concerns Rattus norvegicus. The experiment in a line: Compound was tested in vivo for microdialysis ACh release after peroral administration of 5 mg/kg methocel at the duration of 100 minutes. The class given is functional. The note with it: route oral. Summed up:
as §1

Assay [15] concerns Rattus norvegicus. The experiment in a line: Compound was tested in vivo for microdialysis ACh release after peroral administration of 5 mg/kg methocel at the duration of >80 minutes. The note with it: route oral. The class given is functional. The method in brief: as §1
The subject of assay [16] is Rattus norvegicus. Kind of assay: Compound was tested in vivo for microdialysis ACh release after peroral administration of 1 mg/kg suspended in methocel at the duration of 120 minutes. In kind it is functional. The following applies: route oral. The method in brief: as §1

Take `O=C1N(c2ccccc2)c2ccccc2C1(Cc1ccnc(F)c1)Cc1ccnc(F)c1`: the Increase over control in the assay with Rattus norvegicus [1] stood at 44%. In the assay filed under Rattus norvegicus [2], the pEC50 was 4.82. Further, the Control in the assay filed under Rattus norvegicus [3] came out at 326%.
In the case of `c1ccc2c(c1)-c1ncccc1C2(Cc1ccncc1)Cc1ccncc1`, the pEC50 in the assay filed under Rattus norvegicus [2] is 5.39. In addition, in the assay listed under Rattus norvegicus [3], the Control came out at 725%.
`O=C1N(c2ccccc2)c2ccccc2C1(Cc1ccncc1)Cc1ccncc1` [LINOPIRDINE]: the pEC50 in the assay filed under Rattus norvegicus [2] was 5.35. The results for the Increase over control in the assay with Rattus norvegicus [4], in the assay with Rattus norvegicus [5] and in the assay on Rattus norvegicus [6] were 117%, 50% and 65%, respectively. Besides, the Control in the assay listed under Rattus norvegicus [3] is given as 337%.
`Fc1cc(CC2(Cc3ccncc3)c3ccccc3-c3ncccc32)ccn1` (configuration not stated): the values for the Increase over control with Rattus norvegicus [7] and with Rattus norvegicus [8] were 47% and 52%, respectively. Moreover, in the assay listed under Rattus norvegicus [2], the negative-log EC50 (pEC50) was 5.97. Besides, the Control in the assay filed under Rattus norvegicus [3] came to 317%.
As to `O=C1c2ccccc2C(Cc2ccncc2)(Cc2ccncc2)c2ccccc21`, the Increase over control in the assay with Rattus norvegicus [7] is listed as 18%; in the assay on Rattus norvegicus [9], 127%. Besides, the pEC50 in the assay listed under Rattus norvegicus [2] is 6.35. Also, the Control in the assay listed under Rattus norvegicus [3] was determined as 600%.
Regarding `O=C1N(c2ccccc2)c2ccccc2C1(Cc1ccncc1)Cc1ccnc(F)c1` (configuration not stated), in the assay with Rattus norvegicus [1], the Increase over control is on record as 27%. In the assay filed under Rattus norvegicus [2], the negative logarithm of the EC50 (pEC50) was 5.00. For the same molecule, the Control in the assay filed under Rattus norvegicus [3] came out at 433%.
For `O=C1c2ccccc2C(Cc2ccnc(F)c2)(Cc2ccnc(F)c2)c2ccccc21`, the Increase over control with Rattus norvegicus [10] amounted to 40%; in the assay on Rattus norvegicus [11], 115%. In addition, the pEC50 in the assay filed under Rattus norvegicus [2] is 6.08. For the same molecule, the Control in the assay filed under Rattus norvegicus [12] was 413%.
Turning to `O=C1c2ccccc2C(Cc2ccncc2)(Cc2ccnc(F)c2)c2ccccc21`, the pEC50 in the assay filed under Rattus norvegicus [2] was 6.39. Also, in the assay filed under Rattus norvegicus [13], the Control worked out at 452%. The same molecule showed an Increase over control in the assay with Rattus norvegicus [14] of 75%.
As for `Fc1cc(CC2(Cc3ccnc(F)c3)c3ccccc3-c3ncccc32)ccn1`, the results for the Increase over control with Rattus norvegicus [15] and with Rattus norvegicus [16] were 201% and 74%, respectively. The pEC50 in the assay listed under Rattus norvegicus [2] was 5.80. Also, the Control in the assay filed under Rattus norvegicus [12] was 440%.

The term pEC50 denotes the negative decadic logarithm of the EC50, by convention in mol/L.
